# A selection: hits, their analogues and other compounds. The true share with any hit is near 12%.
# WT yeast gro inh: growth inhibition of WT yeast, mitochondrial fusion screen; mitochondrial fusion phenotypic screen, WT strain; inhibition, % at 10 µM; 2.1% of 190,000 active; in the data active means inhibition above about 58%; tested in S. cerevisiae
# ROMK mod: modulators of human ROMK potassium channel; P48048; Tet-inducible ROMK, thallium flux fluorescence; actives lie on both sides; B-score at 10 µM; 2% of 130,000 active;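 active means signal ratio slope over the read window, or its plate-corrected B-score, at least 3 SD from the plate mean, either direction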;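 further: B-score of the F/F0 ratio slope over 7 to 12 s after thallium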
# Target sequence (P48048 whole entry, looked up): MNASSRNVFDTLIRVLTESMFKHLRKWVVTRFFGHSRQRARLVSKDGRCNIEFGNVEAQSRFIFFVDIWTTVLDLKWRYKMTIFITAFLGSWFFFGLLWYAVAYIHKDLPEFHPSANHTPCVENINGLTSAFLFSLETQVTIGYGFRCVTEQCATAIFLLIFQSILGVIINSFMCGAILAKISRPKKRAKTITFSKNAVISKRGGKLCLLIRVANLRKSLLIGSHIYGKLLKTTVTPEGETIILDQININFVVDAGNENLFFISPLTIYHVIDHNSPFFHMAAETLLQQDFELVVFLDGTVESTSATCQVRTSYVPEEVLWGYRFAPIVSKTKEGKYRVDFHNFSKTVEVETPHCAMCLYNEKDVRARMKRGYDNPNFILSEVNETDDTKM
# Lmaj promast: inhibitors of Leishmania major promastigote growth. AID 1063. inhibition, % at 10 µM. 9% of 200,000 active. Leishmania major promastigotes, resazurin fluorescence viability; in the data active means inhibition above about 50%;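 further: promastigotes grown with compound for 44 hours at 28 °C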
# Diaph act CS: counter-screen for diaphorase-based assays: diaphorase activators and chemical reducers; Diaphorase/resazurin coupled assay, resorufin fluorescence, 16 min; active compounds read high; 1 = vehicle wells, 0 = NADH-free wells; 0.005% of 190,000 active; activation factor at 20 µM;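 active means diaphorase activity raised at least twofold by the compound at 20 µM; inactive means activation factor below 2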
#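 Assay system: Purified diaphorase enzyme from Clostridium kluyveri | Amount: Enzyme 0.07 U/mL final | Dosing: Compound 20 µM once, DMSO 1% | Timing: 16 min reaction at room temperature | Detection: Fluorescence, excitation 544 nm and emission 590 nm | Evaluation: Higher resorufin formation from activation or reduction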
# Diaphorase inh: counter-screen for diaphorase-based assays: diaphorase inhibitors and chemical oxidizers; diaphorase resazurin-to-resorufin fluorescence, NADH, 16 min; bacterial (C. kluyveri) enzyme, not human; AID 1217; 0.69% of 190,000 active; inhibition, % at 20 µM;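 active means primary screen inhibition at 20 µM above a set limit, cut at about 50% in these data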
#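 System: Bacterial diaphorase enzyme (C. kluyveri) | Incubation: 16-min room-temperature incubation before reading | Benchmarks: No-NADH positive control and DMSO neutral control | Measured by: Resorufin fluorescence 544/590 nm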
# KCC2 mod: modulators of human KCC2 chloride dependent transport; KCC2 cells, thallium flux FluoZin-2 fluorescence; B-score of Tl+ flux slope (higher = more flux/activation; lower = inhibition) at 10 µM; Q9H2X9; 2.2% of 190,000 active;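 active means thallium flux slope and its plate-corrected score both differing from the plate sample mean at a set confidence after two filtering rounds, in either direction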;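 further: slope of fluorescence scaled to starting intensity during 10 to 20 s after thallium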
# Numbers stand for hits; – = inactive; · = not tested or not shown.
SMILES,WT yeast gro inh,ROMK mod,Lmaj promast,Diaph act CS,Diaphorase inh,KCC2 mod
CCCN(CCC)c1nc2ccccc2nc1C(C#N)C(=O)OCCOC (configuration not stated),–,–,–,–,–,–
CCc1ccccc1NC(=S)NC1CC2CCCC(C1)N2Cc1cccs1 (configuration not stated),–,·,79,–,–,–
CN1CCN(C(=O)c2ccc(S(=O)(=O)c3ccc(Br)cc3)cc2)CC1,–,·,–,–,–,–
Cc1cc(C)n2cc(CSc3nc4ccccc4s3)nc2n1,–,–,–,–,–,–
O=C(Nc1cccnc1)OC1CCCC1,–,–,–,–,–,–
O=C(NC1CCCCC1)N(Cc1cc2cc3c(cc2[nH]c1=O)OCCO3)C1CCCCC1,–,–,68.8,–,–,·
Cn1c(CNC(=O)c2ccccc2)nnc1SCC(=O)Nc1nccs1,–,–,–,–,–,–
CCN1CCN(C(CNC(=O)c2ccc3c(c2)OCO3)c2cccnc2)CC1 (configuration not stated),–,·,–,–,–,–
COc1ccc(NC(=O)c2cc(-c3cc(C)cc(C)c3O)n[nH]2)cc1Cl,65.9,·,99.9,–,–,–
CCN(c1cccc(C(F)(F)F)c1)S(=O)(=O)c1ccc2c(c1)CCN2C(C)=O,–,–,60.3,–,–,·
N=c1c(C(=O)NCc2ccccc2)cc2c(=O)n3ccccc3nc2n1Cc1ccco1,–,–,–,–,68,–
Cc1c(Cl)cccc1NC(=S)N(Cc1cccs1)C1CCCC1,67,–,–,–,–,–
COc1ccc(-c2cc(-c3ccccc3)c(C#N)c(S(C)(=O)=O)n2)cc1,–,·,98,–,–,–
Cc1nc2c3c(sc2c(=O)[nH]1)NC(=O)CC3c1ccccc1Cl (configuration not stated),·,–,·,·,·,–
COc1ccccc1N1CCN(C(=O)c2ccc(S(=O)(=O)N3CCCC3)cc2)CC1,–,·,62.6,–,–,–
CCOc1ccccc1N1CC(C(=O)Nc2ccc3c(c2)OCCO3)CC1=O (configuration not stated),–,–,–,–,–,–
COc1cccc(C2C(C(=O)Nc3ccccc3)=C(C)N=c3s/c(=C/c4ccc(OCC(=O)O)cc4)c(=O)n32)c1 (configuration not stated),–,·,–,–,–,–
CCC(C)N(C)Cc1cccc(C2(O)CCN(S(=O)(=O)c3ccc(F)c(C)c3)CC2)c1 (configuration not stated),–,–,99,–,–,–
CC(=O)c1nc2ccccc2n1S(=O)(=O)c1ccc(Cl)cc1,–,–,–,–,–,–
Cc1ccc(N2CCN(c3ccc(C)cc3)C2c2cccnc2)cc1,–,–,86,–,–,–
COc1cccc(/C=N/Nc2cc(Cl)nc(C)n2)c1O,–,–,–,–,–,–
Clc1ccc(OCCCN2CCCC2)cc1Cl,–,–,91,–,–,–
Cc1ccc(C(=O)CN(C(=O)c2ccc(Cl)cc2)N2C(=O)CCC2=O)cc1,–,–,89,–,–,–
C=CCc1ccc(OCCOCCNCCOC)c(OC)c1,–,·,99,–,–,–
O=C(Nc1ccc(Cl)cc1)OCCn1nnnc1C(c1ccccc1Cl)N1CCOCC1 (configuration not stated),–,·,90,–,–,–
SMILES,WT yeast gro inh,ROMK mod,Lmaj promast,Diaph act CS,Diaphorase inh,KCC2 mod
COc1ccc2c(c1)Cc1sc(NC(=O)c3ccccc3)nc1-2,–,–,–,–,–,·
FC(F)(F)c1nc(-c2cccs2)ncc1-c1nnnn1-c1ccc(Cl)cc1,76.6,·,–,–,–,–
O=C(c1cccs1)N1CCN(Cc2ccccc2)CC1,–,–,–,–,–,–
COc1ccc(CNC(=O)CN(CCC(C)C)S(=O)(=O)c2ccc3c(c2)OCCO3)cc1,–,–,79.8,–,–,–
S=C(Nc1ccc(Cl)cc1)NC1CC2CCCC(C1)N2C1CCCC1 (configuration not stated),–,·,77,–,–,·
Cc1ccc(/C(N)=N/OC(=O)c2ccc3c(c2)OCO3)cc1,–,–,51.4,–,–,–
N=c1n(CCN2CCCCC2)c2ccccc2n1CC(=O)c1ccc(Cl)c(Cl)c1,·,·,·,·,·,–
CSc1ccc(C2C(C#N)=C(N)N(c3ccccc3)C3=C2C(=O)CCC3)cc1 (configuration not stated),–,–,73.8,–,–,–
COc1ccccc1-n1ccnc1SCC(=O)NCc1ccco1,–,–,–,–,–,–
Cc1ncc([N+](=O)[O-])n1Cc1ccc(Br)cc1,–,–,91,–,–,–
CCCn1nc(-c2nnc(-c3ccc(C)c(C)c3)o2)c2ccccc2c1=O,–,–,–,–,–,·
Cc1cc(C)cc(C(=O)N2CC(C)SC2=Nc2cccc(S(=O)(=O)N(C)C)c2)c1 (configuration not stated),–,·,98,–,–,–
CCOC(=O)c1cc(NC(=O)Nc2ccc(Br)cc2)c(C)nc1C,–,–,–,–,–,–
Cc1ccc(N=N/C(=C\O)C(=O)c2ccc(Cl)cc2)cc1,97,–,91,–,–,–
CCOC(=O)c1c(C)oc2c1c(CN1CCN(CCO)CC1)c(O)c1ccccc12,58.6,–,–,–,61.0,–
CCCS(=O)(=O)N1CCC(C(=O)N2CCN(Cc3ccccc3)CC2)CC1,–,·,–,–,–,–
Oc1ccc(/C=N/NC(=S)Nc2cccnc2)c(O)c1O,·,·,·,·,·,–
O=C(COc1ncnc2c(Cl)cc(Cl)cc12)Nc1cc([N+](=O)[O-])ccc1Cl,–,–,52,–,–,–
Cc1onc(-c2ccccc2Cl)c1C(=O)Nc1ccc(N2CCOCC2)cc1,–,·,–,–,–,–
CC1=C(C#N)c2nc(N)c(C#N)c(C)c2/C1=C\c1ccc(-c2ccccc2C(=O)O)o1,–,–,–,–,62,–
O=C(c1ccccc1Sc1cccc2ccccc12)N1CCOCC1,–,–,–,–,–,–
Cc1ccc(Nc2nc(NCCCN3CCOCC3)nc(N)c2[N+](=O)[O-])cc1,–,–,51,–,–,–
